# Test results from ChEMBL document CHEMBL4406821, “Novel dual inhibitors targeting CDK4 and VEGFR2 synergistically suppressed cancer progression and angiogenesis” (Eur J Med Chem, 2019).
# The source made the active and inactive calls. The rule behind the calls is not given here.
# Legend:
# [1] = system: T47D; experiment: Induction of apoptosis in human T47D cells assessed as decrease in Bcl2 expression at 20 to 40 nM incubated for 48 hrs by Western blot analysis; type: functional, cell-based
# Method in brief: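 Cancer cells were exposed to graded concentrations for 48 h, washed three times in PBS and lysed in RIPA buffer. Immunoblots were probed with anti-Rb, anti-phospho-Rb, anti-Ki67 and anti-Bcl-2, each at 1:1000. β-actin served as loading control.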
# [2] = molecular target: Serine/threonine-protein kinase 10 (Homo sapiens) (UniProt O94804); experiment: Inhibition of recombinant human LOK (1 to 348 residues) at 1 uM using RLGRDKYKTLRQIRQ as substrate incubated for 40 mins in presence of [gamma-33P]-ATP by scintillation counting method relative to control
# [3] = molecular target: Serine/threonine-protein kinase ULK2 (Homo sapiens) (UniProt Q8IYT8); experiment: Inhibition of recombinant human ULK2 (1 to 306 residues) at 1 uM using as casein substrate incubated for 40 mins in presence of [gamma-33P]-ATP by scintillation counting method relative to control
# Sequence of Serine/threonine-protein kinase ULK2 (Homo sapiens) (Q8IYT8 whole entry, the tested form may be a part): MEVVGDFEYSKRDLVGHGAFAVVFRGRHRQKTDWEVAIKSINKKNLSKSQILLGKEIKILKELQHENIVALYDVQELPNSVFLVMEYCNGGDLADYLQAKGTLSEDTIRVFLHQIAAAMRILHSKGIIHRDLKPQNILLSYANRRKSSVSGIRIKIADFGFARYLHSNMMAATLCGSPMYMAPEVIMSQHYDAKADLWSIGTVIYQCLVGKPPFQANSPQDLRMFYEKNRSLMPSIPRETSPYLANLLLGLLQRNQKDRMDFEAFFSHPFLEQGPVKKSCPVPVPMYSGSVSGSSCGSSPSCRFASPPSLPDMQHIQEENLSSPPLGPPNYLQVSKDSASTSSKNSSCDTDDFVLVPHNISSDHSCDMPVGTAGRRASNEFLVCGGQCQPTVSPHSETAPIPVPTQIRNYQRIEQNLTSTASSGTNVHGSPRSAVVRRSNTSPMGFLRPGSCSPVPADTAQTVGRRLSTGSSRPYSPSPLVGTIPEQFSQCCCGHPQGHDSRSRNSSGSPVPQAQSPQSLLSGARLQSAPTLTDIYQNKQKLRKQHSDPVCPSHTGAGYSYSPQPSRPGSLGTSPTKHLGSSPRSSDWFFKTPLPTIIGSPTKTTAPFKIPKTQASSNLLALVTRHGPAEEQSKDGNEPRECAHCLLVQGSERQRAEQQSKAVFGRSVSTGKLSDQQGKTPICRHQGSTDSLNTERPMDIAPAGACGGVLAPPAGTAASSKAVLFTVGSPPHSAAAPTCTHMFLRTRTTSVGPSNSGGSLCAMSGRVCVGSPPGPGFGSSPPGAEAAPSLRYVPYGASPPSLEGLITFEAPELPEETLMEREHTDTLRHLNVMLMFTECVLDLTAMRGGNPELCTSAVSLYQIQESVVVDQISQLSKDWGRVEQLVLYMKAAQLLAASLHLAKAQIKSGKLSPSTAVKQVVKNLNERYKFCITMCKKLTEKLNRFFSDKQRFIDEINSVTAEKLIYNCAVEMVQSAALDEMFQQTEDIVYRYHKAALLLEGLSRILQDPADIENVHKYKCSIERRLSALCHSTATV
# Method in brief: (§1)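 Tested at a single 1 uM in an outsourced commercial kinase-profiling panel, read as percent inhibition. Each value is the mean of two independent experiments.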
# [4] = molecular target: CDK6/cyclin D3 (Homo sapiens) (UniProt P30281+Q00534); experiment: Inhibition of recombinant human full length CDK6/cyclinD3 at 1 uM using histone H1 as substrate incubated for 40 mins in presence of [gamma-33P]-ATP by scintillation counting method relative to control; type: protein-complex assay
# [5] = molecular target: Serine/threonine-protein kinase Nek9 (Homo sapiens) (UniProt Q8TD19); experiment: Inhibition of recombinant human NEK9 (1 to 324 residues) at 1 uM using myelin basic protein as substrate incubated for 40 mins in presence of [gamma-33P]-ATP by scintillation counting method relative to control
# [6] = molecular target: Dual specificity mitogen-activated protein kinase kinase 2 (Homo sapiens) (UniProt P36507); experiment: Inhibition of recombinant human full length MEK2 at 1 uM using MBP as substrate incubated for 40 mins in presence of [gamma-33P]-ATP by scintillation counting method relative to control
# Sequence of Dual specificity mitogen-activated protein kinase kinase 2 (Homo sapiens) (P36507 whole entry): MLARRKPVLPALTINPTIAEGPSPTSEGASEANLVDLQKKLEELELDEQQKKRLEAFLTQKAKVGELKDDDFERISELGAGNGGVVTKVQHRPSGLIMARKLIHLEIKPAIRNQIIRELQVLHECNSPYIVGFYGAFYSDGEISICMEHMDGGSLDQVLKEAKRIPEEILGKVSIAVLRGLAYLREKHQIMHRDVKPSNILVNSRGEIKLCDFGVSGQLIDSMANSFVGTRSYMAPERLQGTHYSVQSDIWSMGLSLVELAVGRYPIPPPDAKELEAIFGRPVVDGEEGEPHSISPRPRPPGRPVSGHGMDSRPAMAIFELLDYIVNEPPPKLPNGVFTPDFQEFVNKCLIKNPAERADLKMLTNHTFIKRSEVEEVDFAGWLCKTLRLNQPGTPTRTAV
# [7] = molecular target: Serine/threonine-protein kinase Chk2 (Homo sapiens) (UniProt O96017); experiment: Inhibition of recombinant human CHK2 (5 to end residues) at 1 uM using KKKVSRSGLYRSP as substrate incubated for 40 mins in presence of [gamma-33P]-ATP by scintillation counting method relative to control
# Method in brief: (§2)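 Kinase panel profiling at 1 μM performed by Eurofins KinaseProfiler; percent inhibition reported as mean of two independent experiments.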
# [8] = molecular target: Platelet-derived growth factor receptor alpha (Homo sapiens) (UniProt P16234); experiment: Inhibition of recombinant human PDGFRalpha (550 to end residues) at 1 uM using poly(Glu, Tyr) 4:1 as substrate incubated for 40 mins in presence of [gamma-33P]-ATP by scintillation counting method relative to control; method in brief: as §1
# Sequence of Platelet-derived growth factor receptor alpha (Homo sapiens) (P16234 whole entry): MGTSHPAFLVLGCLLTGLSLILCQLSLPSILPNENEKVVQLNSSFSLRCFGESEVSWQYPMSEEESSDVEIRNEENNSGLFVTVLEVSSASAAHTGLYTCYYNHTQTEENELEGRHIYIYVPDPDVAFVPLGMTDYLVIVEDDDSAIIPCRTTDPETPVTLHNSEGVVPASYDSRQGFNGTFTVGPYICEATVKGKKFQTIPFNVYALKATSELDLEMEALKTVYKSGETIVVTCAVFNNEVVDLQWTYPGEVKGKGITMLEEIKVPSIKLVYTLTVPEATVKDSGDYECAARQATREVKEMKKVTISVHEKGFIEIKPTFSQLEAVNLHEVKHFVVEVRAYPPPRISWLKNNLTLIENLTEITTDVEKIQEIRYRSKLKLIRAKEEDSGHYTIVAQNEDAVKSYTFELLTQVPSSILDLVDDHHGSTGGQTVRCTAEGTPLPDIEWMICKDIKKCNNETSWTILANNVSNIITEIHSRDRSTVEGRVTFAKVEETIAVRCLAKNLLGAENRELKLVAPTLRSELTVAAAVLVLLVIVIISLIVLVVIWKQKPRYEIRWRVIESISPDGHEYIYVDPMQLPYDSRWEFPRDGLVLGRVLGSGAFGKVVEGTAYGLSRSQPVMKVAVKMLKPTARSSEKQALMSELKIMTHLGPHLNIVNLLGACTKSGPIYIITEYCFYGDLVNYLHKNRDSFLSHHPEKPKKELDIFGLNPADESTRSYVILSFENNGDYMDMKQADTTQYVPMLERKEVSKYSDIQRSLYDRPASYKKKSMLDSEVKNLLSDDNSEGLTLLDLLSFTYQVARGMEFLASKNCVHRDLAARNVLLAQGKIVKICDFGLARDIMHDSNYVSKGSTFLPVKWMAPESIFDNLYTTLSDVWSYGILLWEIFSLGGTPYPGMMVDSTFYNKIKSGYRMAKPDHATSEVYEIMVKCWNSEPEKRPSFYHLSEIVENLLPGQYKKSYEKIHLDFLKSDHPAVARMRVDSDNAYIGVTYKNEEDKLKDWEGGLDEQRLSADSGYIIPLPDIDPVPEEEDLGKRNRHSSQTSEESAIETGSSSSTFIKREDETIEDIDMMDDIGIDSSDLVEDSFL
# [9] = molecular target: Transcription initiation factor TFIID subunit 1-like (Homo sapiens) (UniProt Q8IZX4); experiment: Inhibition of recombinant human TAF1L (1428 to end residues) at 1 uM using RRRFRPASPLRGPPK as substrate incubated for 40 mins in presence of [gamma-33P]-ATP by scintillation counting method relative to control; method in brief: as §1
# Sequence of Transcription initiation factor TFIID subunit 1-like (Homo sapiens) (Q8IZX4 whole entry): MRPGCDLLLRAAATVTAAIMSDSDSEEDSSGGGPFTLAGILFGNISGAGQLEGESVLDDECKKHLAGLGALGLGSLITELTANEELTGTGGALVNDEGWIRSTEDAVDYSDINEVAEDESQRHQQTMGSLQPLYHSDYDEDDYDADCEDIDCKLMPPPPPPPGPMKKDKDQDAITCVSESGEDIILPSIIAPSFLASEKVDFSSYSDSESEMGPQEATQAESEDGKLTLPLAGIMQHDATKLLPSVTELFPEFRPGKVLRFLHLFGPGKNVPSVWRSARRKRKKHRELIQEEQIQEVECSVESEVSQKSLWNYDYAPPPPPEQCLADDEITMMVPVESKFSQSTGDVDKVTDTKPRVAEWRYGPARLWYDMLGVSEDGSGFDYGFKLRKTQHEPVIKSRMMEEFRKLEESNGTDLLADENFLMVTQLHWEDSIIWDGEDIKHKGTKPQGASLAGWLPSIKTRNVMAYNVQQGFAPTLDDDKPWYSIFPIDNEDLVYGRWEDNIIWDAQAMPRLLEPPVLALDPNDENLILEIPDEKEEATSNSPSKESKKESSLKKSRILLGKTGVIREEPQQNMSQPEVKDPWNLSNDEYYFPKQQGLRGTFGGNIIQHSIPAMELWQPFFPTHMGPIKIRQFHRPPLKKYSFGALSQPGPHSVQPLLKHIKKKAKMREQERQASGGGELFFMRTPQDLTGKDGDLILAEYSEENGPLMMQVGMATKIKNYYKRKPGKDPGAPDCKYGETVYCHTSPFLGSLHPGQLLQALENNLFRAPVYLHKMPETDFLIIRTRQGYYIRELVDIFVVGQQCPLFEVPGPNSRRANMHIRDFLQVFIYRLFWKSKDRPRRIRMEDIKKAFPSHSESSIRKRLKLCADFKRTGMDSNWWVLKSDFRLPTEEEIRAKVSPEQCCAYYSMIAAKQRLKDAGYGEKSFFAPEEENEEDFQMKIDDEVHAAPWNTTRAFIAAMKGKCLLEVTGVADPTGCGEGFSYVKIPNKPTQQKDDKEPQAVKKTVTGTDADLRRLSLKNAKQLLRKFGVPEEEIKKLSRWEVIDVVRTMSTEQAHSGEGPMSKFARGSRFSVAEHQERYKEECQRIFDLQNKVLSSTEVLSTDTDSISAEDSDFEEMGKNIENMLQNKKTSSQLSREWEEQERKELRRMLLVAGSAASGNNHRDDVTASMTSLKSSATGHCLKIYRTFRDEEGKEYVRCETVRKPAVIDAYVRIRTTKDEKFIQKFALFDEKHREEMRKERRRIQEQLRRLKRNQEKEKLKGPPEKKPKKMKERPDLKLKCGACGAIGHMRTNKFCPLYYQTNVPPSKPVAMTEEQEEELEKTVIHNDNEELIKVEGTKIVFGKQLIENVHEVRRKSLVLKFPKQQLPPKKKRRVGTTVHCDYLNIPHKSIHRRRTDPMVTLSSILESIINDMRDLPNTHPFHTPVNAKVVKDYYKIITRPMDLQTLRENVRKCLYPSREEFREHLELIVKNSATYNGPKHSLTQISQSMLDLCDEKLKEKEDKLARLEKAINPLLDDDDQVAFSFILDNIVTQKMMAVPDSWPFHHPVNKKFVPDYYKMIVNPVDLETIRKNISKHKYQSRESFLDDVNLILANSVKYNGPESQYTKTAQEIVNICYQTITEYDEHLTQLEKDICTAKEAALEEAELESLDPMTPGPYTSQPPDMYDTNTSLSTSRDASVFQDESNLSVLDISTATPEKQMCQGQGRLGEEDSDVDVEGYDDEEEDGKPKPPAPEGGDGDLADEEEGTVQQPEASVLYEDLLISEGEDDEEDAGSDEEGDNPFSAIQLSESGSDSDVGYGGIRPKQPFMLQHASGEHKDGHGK
# [10] = molecular target: Ribosomal protein S6 kinase alpha-3 (Homo sapiens) (UniProt P51812); experiment: Inhibition of recombinant human RSK2 (2 to end residues) at 1 uM using KKKNRTLSVA as substrate incubated for 40 mins in presence of [gamma-33P]-ATP by scintillation counting method relative to control
# [11] = molecular target: Tau-tubulin kinase 1 (Homo sapiens) (UniProt Q5TCY1); experiment: Inhibition of recombinant human TTBK1 (1 to 479 residues) at 1 uM using casein as substrate incubated for 40 mins in presence of [gamma-33P]-ATP by scintillation counting method relative to control; method in brief: as §1
# [12] = molecular target: Casein kinase I isoform gamma-1 (Homo sapiens) (UniProt Q9HCP0); experiment: Inhibition of recombinant human CK1gamma1 (25 to 355 residues) at 1 uM using KRRRALS(p)VAS as substrate incubated for 40 mins in presence of [gamma-33P]-ATP by scintillation counting method relative to control; method in brief: as §2
# [13] = molecular target: PAS domain-containing serine/threonine-protein kinase (Homo sapiens) (UniProt Q96RG2); experiment: Inhibition of recombinant human PASK (995 to end residues) at 1 uM using KKLNRTLSFAEPG as substrate incubated for 40 mins in presence of [gamma-33P]-ATP by scintillation counting method relative to control
# [14] = system: SiHa; experiment: Antiangiogenic activity against human SiHa cells xenografted in orally dosed NOD/SCID BALB/c mouse assessed as reduction in CD31 expression measured after 21 days by hematoxylin and eosin staining based immunohistochemistry; type: functional, organism-based
# Method in brief: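 Female NOD/SCID Balb/c mice, 6–8 weeks old, received 2×10^6 SiHa cells subcutaneously in the right flank. Once tumors reached 100 mm³, mice were randomized, 5 per group, and gavaged once daily for 21 days. Formalin-fixed, paraffin-embedded tumor sections were stained with Ki67 or CD31 antibody (1:100, 4 °C overnight), then biotin secondary and ABC-peroxidase/DAB, with hematoxylin counterstain.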
# [15] = molecular target: Calcium/calmodulin-dependent protein kinase type IV (Homo sapiens) (UniProt Q16566); experiment: Inhibition of recombinant full length human CAMK4 at 1 uM using calmodulin as substrate incubated for 40 mins in presence of [gamma-33P]-ATP by scintillation counting method relative to control; method in brief: as §2
# [16] = molecular target: Tyrosine-protein kinase BTK (Homo sapiens) (UniProt Q06187); experiment: Inhibition of recombinant full length human BTK at 1 uM using LSNLYHQGKFLQT as substrate incubated for 40 mins in presence of [gamma-33P]-ATP by scintillation counting method relative to control; method in brief: as §1
# Sequence of Tyrosine-protein kinase BTK (Homo sapiens) (Q06187 whole entry): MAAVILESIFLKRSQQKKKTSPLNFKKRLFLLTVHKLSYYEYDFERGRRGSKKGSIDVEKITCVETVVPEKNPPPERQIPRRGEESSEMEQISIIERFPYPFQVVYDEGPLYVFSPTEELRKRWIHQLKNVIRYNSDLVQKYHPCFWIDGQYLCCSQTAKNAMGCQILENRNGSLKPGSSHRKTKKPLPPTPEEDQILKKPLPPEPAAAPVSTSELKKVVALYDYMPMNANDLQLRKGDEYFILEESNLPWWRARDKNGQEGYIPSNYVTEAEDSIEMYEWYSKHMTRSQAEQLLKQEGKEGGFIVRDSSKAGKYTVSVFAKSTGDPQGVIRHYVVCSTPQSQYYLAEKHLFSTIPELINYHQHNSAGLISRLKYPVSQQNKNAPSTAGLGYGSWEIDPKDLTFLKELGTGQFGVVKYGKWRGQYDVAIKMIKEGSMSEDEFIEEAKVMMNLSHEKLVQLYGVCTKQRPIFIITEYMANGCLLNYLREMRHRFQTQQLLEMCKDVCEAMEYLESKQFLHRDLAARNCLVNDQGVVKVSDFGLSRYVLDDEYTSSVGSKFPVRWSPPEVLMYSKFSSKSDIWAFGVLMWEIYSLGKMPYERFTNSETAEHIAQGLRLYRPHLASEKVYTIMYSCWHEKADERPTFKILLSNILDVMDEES
# [17] = system: SiHa; experiment: Induction of apoptosis in human SiHa cells at 40 nM incubated for 48 hrs by annexin V FITC and propidium iodide staining based flow cytometry; type: functional, cell-based
# Method in brief: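 Annexin V-FITC/PI double staining with flow-cytometric readout. MDA-MB-231, T-47D, SiHa and HeLa cells were treated with graded concentrations for 48 h. MDA-MB-231 and T-47D were grown in DMEM and SiHa in 1640 medium, each with 10% FBS and 1% penicillin/streptomycin at 37°C under 5% CO2. Early- and late-stage apoptotic fractions were scored.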
# [18] = system: T47D; experiment: Induction of cell cycle arrest in human T47D cells assessed as accumulation in G2/M phase at 40 nM incubated for 36 hrs by propidium iodide staining based flow cytometry; type: functional
# Method in brief: (§3)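 Cells were treated with graded concentrations for 36 h, then fixed overnight in 70% ice-cold ethanol at 4°C and resuspended in PBS. Staining used 50 µg/ml PI plus 5 µg/ml RNase at 37°C for 30 min. DNA content was analysed by FACS to give G0/G1, S and G2/M fractions.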
# [19] = system: HeLa; experiment: Induction of cell cycle arrest in human HeLa cells assessed as accumulation in G2/M phase at 80 nM incubated for 36 hrs by propidium iodide staining based flow cytometry; type: functional; method in brief: as §3
# [20] = system: SiHa; experiment: Antitumor activity against human SiHa cells xenografted in NOD/SCID BALB/c mouse assessed as tumor growth inhibition at 40 mg/kg, po administered for 21 days; type: functional, organism-based
SMILES,Activity [1],inhibition [2] [%],inhibition [3] [%],inhibition [4] [%],inhibition [5] [%],inhibition [6] [%],inhibition [7] [%],inhibition [8] [%],inhibition [9] [%],inhibition [10] [%],inhibition [11] [%],inhibition [12] [%],inhibition [13] [%],inhibition [14],inhibition [15] [%],inhibition [16] [%],Activity [17],Activity [18],Activity [19],TGI [20]
Cc1ccc(NC(=O)C2(C(=O)Nc3ccc(Nc4ncc(F)c(-c5cc(F)c6nc(C)n(C(C)C)c6c5)n4)cc3)CC2)cc1,Active,93,0,94,71,14,22,0,0,19,0,23,19,Dose-dependent effect,6,0,,,,
COc1cc2nccc(Oc3ccc(NC(=O)C4(C(=O)Nc5ccc(F)cc5)CC4)cc3)c2cc1OC [CABOZANTINIB],,,,,,,,,,,,,,,,,Active,Active,Active,Active
